Data as given in BindingDB's records for doi:10.1021/jm00108a037 (Katholieke Universiteit Leuven, 1991).

Tests used:
[1] = target: T1, Acyl-protein thioesterase 1 (Rattus norvegicus, UniProt P70470); test: ChEBML_100186
Excerpt: in vitro inhibitory activity against Lysosomal phospholipase A1 consisting of negatively charged liposomes and lysosomal extracts. p<0.05

[2] = target: T1, Acyl-protein thioesterase 1; test: in vitro inhibitory activity against Lysosomal phospholipase A1 consisting of negatively charged liposomes and lysosomal extracts.
Procedure, shortened: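 Lysosomal phospholipase activity measured on labeled phosphatidylcholine incorporated into negatively charged liposomes, read as release of labeled lysophosphatidylcholine.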

T1 sequence (P70470 whole entry): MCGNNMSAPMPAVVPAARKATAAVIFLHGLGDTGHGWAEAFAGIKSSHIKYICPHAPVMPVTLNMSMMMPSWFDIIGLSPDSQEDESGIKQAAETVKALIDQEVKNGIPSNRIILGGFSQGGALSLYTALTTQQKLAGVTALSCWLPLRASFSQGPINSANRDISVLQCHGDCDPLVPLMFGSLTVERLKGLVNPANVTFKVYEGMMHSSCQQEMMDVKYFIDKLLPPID

IC50 [1] [µM]	IC50 [2] [µM]	Structure (SMILES)
79		NCC1OC(OC2C(N)CC(N)(CO)C(OC3OC(CO)C(O)C(N)C3O)C2O)C(N)C(O)C1O (centres undefined)
	105	NCC1OC(OC2C(N)CC(N)(CO)C(OC3OC(CCl)C(O)C(N)C3O)C2O)C(N)C(O)C1O (centres undefined)
	119	CC(=O)NCC1OC(OC2C(O)C(OC3OC(CN)C(O)C(O)C3N)C(N)CC2(N)CO)C(O)C(N)C1O (centres undefined)
95		[N-]=[N+]=NCC1OC(OC2C(O)C(OC3OC(CN)C(O)C(O)C3N)C(N)CC2(N)CO)C(O)C(N)C1O (centres undefined)
